Assay results pooled from the literature.
Compare with care: the assays were run in different laboratories.
ABL1: Tyrosine-protein kinase ABL1 (ABL1, Homo sapiens, UniProt P00519)
ABL1 T315I: Tyrosine-protein kinase ABL1 (ABL1, Homo sapiens, UniProt P00519, T315I)
ABL1 Y253F: Tyrosine-protein kinase ABL1 (ABL1, Homo sapiens, UniProt P00519, Y253F)
ABL1 T315I phosphorylated: Tyrosine-protein kinase ABL1, phosphorylated (ABL1, Homo sapiens, UniProt P00519, T315I)

| SMILES | target | observed | mode | method | tested at | quantity | value |
| --- | --- | --- | --- | --- | --- | --- | --- |
| c1ccc(N2CCN(Cc3nc4ccccc4[nH]3)CC2)nc1 | Tyrosine-protein kinase ABL1, phosphorylated (ABL1, Homo sapiens, UniProt P00519, F317L) | binding | – | competition with immobilised ligand | 1 µM | remaining binding | 100% |
| COc1cc2nccc(Oc3ccc(NC(=O)Nc4ccc(F)cc4F)c(F)c3)c2cc1OC | ABL1 | thermal stability | – | DSF | 10 µM | ΔTm | > 10 °C |
| O=C(Nc1cccnn1)N1CCC(=Cc2cccc(Oc3ccc(C(F)(F)F)cn3)c2)CC1 | Tyrosine-protein kinase ABL1, phosphorylated (ABL1, Homo sapiens, UniProt P00519, F317I) | binding | – | – | 1 µM | remaining binding | 100% |
| Nc1ncnc2occ(-c3ccc(NC(=O)Nc4cc(C(F)(F)F)ccc4F)cc3)c12 | Tyrosine-protein kinase ABL1, non-phosphorylated (ABL1, Homo sapiens, UniProt P00519, T315I) | cell-free assay | inhibitor | – | 20 µM | remaining signal | 0% |
| C[C@@H]1CN(c2cc(-c3nn(C)c4ccc(OC5(C)CC5)cc34)ncn2)C[C@H](C)O1 | Tyrosine-protein kinase ABL1, non-phosphorylated (ABL1, Homo sapiens, UniProt P00519, F317I) | binding | – | competition with immobilised ligand | 1 µM | remaining binding | 62% |
| N#CCCc1ccc2c(c1)-c1[nH]c3ccc([N+](=O)[O-])cc3c1CC(=O)N2 | ABL1 | cell-free assay | – | – | 0.5 µM | remaining signal | 47.8% |
| CCCOc1ccc(OC)c(F)c1C(=O)c1ccc(C(=O)N[C@@H]2CNC[C@H]2NC(=O)c2ccc3[nH]ncc3c2)cc1 | Tyrosine-protein kinase ABL1 (ABL1, Homo sapiens, UniProt P00519, M351T) | enzyme activity | inhibitor | – | 10 µM | remaining activity | 113% |
| COc1cc(-c2cc(-c3ccc(N4CCNCC4)cc3)cnc2N)cc(OC)c1OC | ABL1 T315I | enzyme activity | inhibitor | – | 0.1 µM | inhibition | 13% |
| Cc1nccc(COC(=O)N2C[C@@H]3[C@@H](CNC(=O)c4ccc5[nH]nnc5c4)[C@@H]3C2)n1 | Tyrosine-protein kinase ABL1, non-phosphorylated (ABL1, Homo sapiens, UniProt P00519, H396P) | cell-free assay | – | competition with immobilised ligand | 1 µM | remaining binding | 93% |
| Cc1cc(NC(=O)c2cccc3cc(-c4cccc5[nH]nc(N)c45)ccc23)ccc1F | ABL1 Y253F | enzyme activity | inhibitor | – | 0.1 µM | activity vs control | 91% |
| Cc1ccc(C(=O)NCc2ccsc2)cc1C#Cc1cn(C(C)C)c2ncnc(N)c12 | ABL1 T315I | enzyme activity | inhibitor | – | 1 µM | activity vs control | 6% |
| COc1cc(/C=C/C(=O)CC(=O)/C=C/c2ccc(O)c(OC)c2)ccc1O | ABL1 | enzyme activity | inhibitor | – | 1 µM | activity vs control | 82% |
| Cc1ccc(NC(=O)c2ccc(C)c(C(F)(F)F)c2)cc1C#Cc1nn(C2CCC(O)CC2)c2ncnc(N)c12 (stereo not shown) | ABL1 Y253F | cell-free assay | – | – | 10 µM | remaining signal | 0% |
| CC(C)c1ccc(NC(=O)c2cccs2)c(-c2nc3ccccc3[nH]c2=O)c1 | ABL1 | enzyme activity | inhibitor | – | 1 µM | activity vs control | 115% |
| COc1ccc(COc2ccc(Cc3cnc(N)nc3N)cc2OC)cc1 | ABL1 | cell-free assay | – | – | 0.5 µM | remaining signal | 102% |
| c1nc2c(Nc3ccc4c(c3)OCCO4)nc(Nc3ccc4c(c3)OCCO4)nc2[nH]1 | Tyrosine-protein kinase ABL1, non-phosphorylated (ABL1, Homo sapiens, UniProt P00519) | enzyme activity | inhibitor | – | 10 µM | activity vs control | 2.1% |
| CC(C)CC(=O)N1CCc2nc(-c3ccc(Br)cc3)nc(N(C)Cc3ccccc3)c2C1 | Tyrosine-protein kinase ABL1, phosphorylated (ABL1, Homo sapiens, UniProt P00519, H396P) | cell-free assay | – | competition with immobilised ligand | 0.1 µM | remaining binding | 100% |
| C[C@@H]1CCN(C(=O)CC#N)C[C@@H]1N(C)c1ncnc2[nH]ccc12 | ABL1 | cell-free assay | inhibitor | – | 0.5 µM | remaining signal | 101% |
| COc1cc2ncnc(Nc3ccc(Oc4ccccc4)c(C)c3C)c2cc1OC | Tyrosine-protein kinase ABL1 (ABL1, Homo sapiens, UniProt P00519, E255K) | enzyme activity | inhibitor | – | 1 µM | inhibition | 5% |
| CC(=O)Nc1c(C(C)=O)c(=O)n(C)c2nc(-c3ccc(Cl)cc3Cl)c(-c3ccc(Cl)cc3)cc12 | ABL1 T315I phosphorylated | cell-free assay | – | competition with immobilised ligand | 1 µM | remaining binding | 100% |
| COc1cc2ncnc(Nc3ccc(Oc4ccccc4)cc3C)c2cc1OC | ABL1 | enzyme activity | inhibitor | – | 1 µM | inhibition | 13% |
| CO[C@@H](C)c1c(Nc2ccc([C@H](N(C)C(=O)C3CCS(=O)(=O)CC3)C(F)(F)F)cc2)cnc2cc(Cl)nn12 | ABL1 T315I phosphorylated | cell-free assay | – | competition with immobilised ligand | 1 µM | remaining binding | 87% |
| Cc1cnc(NC2CCOCC2)nc1-n1cnc(C(=O)NC(CN)c2cc(F)cc(Cl)c2)c1 (stereo not shown) | ABL1 T315I | enzyme activity | inhibitor | radiometric | 1 µM | remaining activity | 115% |
| C[C@H](c1cccc(C#N)c1)n1cc(Cl)cc(C(N)=O)c1=N | Tyrosine-protein kinase ABL1, non-phosphorylated (ABL1, Homo sapiens, UniProt P00519, F317L) | cell-free assay | – | competition with immobilised ligand | 1 µM | remaining binding | 75% |
| COc1cc2c(N3CCN(C(=O)Nc4ccc(OC(C)C)cc4)CC3)ncnc2cc1OCCCN1CCCCC1 | ABL1 | cell-free assay | – | – | 0.5 µM | remaining signal | 104% |
